In PubChem BioAssay AID588836 (Broad Institute, 2011):
Active and inactive are the calls of the source. No rule for the calls is given here.

Target: Scavenger receptor class B member 1 (Mus musculus) (UniProt Q61009)
Assay: wild-type mSR-BI cholesteryl ester uptake blockade – wild-type cells, scintillation, powder samples, orthogonal assay for SR-BI HDL uptake inhibitor project, late-stage follow-up (AID 588836)
Settings: CHO mSR-BI cells, [3H]cholesteryl ester HDL uptake, at 1 µM, hits give low values
Outline: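 Assay system: CHO-derived mSR-BI cells lacking LDL receptor, overexpressing murine SR-BI / Read-out: specific uptake, % of compound-free control / Buffer or medium: Ham's F12K medium with 0.5% fatty-acid-free BSA / Measured by: scintillation counting of tritium label / Timing: 1 h pretreatment plus 2 h uptake at 37 °C / Doses: compound with 0.5% DMSO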

Sequence of Scavenger receptor class B member 1 (Mus musculus) (Q61009 whole entry, looked up): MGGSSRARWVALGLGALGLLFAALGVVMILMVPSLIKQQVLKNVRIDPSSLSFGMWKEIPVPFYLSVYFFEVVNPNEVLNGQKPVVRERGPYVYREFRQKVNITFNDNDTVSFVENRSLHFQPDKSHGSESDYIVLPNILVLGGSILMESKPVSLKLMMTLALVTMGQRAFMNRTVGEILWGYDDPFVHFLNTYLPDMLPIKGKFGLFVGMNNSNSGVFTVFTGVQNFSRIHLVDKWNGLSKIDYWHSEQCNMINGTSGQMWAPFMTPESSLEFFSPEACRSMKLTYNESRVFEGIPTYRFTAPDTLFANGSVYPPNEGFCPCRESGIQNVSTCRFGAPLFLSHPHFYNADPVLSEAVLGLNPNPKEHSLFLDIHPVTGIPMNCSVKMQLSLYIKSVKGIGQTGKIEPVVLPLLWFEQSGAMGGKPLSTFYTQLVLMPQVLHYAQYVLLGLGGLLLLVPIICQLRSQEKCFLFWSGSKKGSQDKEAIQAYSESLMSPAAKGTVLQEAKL

HDL cholesterol uptake	Compound
48.9%	COc1ccc(-c2nnn(CC(=O)N(C3CCCCC3)C(C)C(=O)NC3CCCC3)n2)cc1OC (stereo not given)
54.8%	Cc1ccc2oc(-c3cccc(NC(=O)c4cc(-n5cnnc5)ccc4Cl)c3)nc2c1
52.6%	CCC(=O)N1CCc2cc(-c3csc(NC(=O)c4ccco4)n3)ccc21
85.2% (inactive)	O=C(Nc1ccc(Cl)cc1C(=O)c1ccc(Cl)cc1)c1cc(Br)ccc1NS(=O)(=O)c1ccc(Cl)cc1
45.9%	CCOC(=O)N1CCC(NC(=O)c2ccc3c(c2)N(Cc2ccc(F)cc2)CCS3)CC1
